Assay results from ChEMBL document CHEMBL4316592, “Synthesis of new derivatives of boehmeriasin A and their biological evaluation in liver cancer” (Eur J Med Chem, 2019).
Calls of active or inactive are those of the source. No cut-off for these calls is given here.

Experiments:
HCT-116 = test: Cytotoxicity against human HCT116 cells after 72 hrs by SRB assay; format: functional, cell-based; details: Homo sapiens, HCT-116, 72 h; read-out: IC50
Method in brief: (§1)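 SRB assay. Cells plated per well (HCT116 3000; Huh7, Hep3B, HepG2, MCF-7 2000; Mahlavu, FOCUS, SNU475 1000) and grown 24 h. Compounds came from 20 mM DMSO stocks and were tested in triplicate, 40 to 2,5 (or 2,5 to 0,03) per printed range, for 72 h. Cells fixed in 10% TCA, stained with 0.4% SRB, dye dissolved in 10 mM Tris, A515 read. IC50 derived after DMSO normalization.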

Hep 3B2 = test: Cytotoxicity against human Hep3B cells after 72 hrs by SRB assay; format: functional, cell-based; details: Homo sapiens, Hep3B, 72 h; read-out: IC50; method in brief: as §1
SNU-475 = test: Cytotoxicity against human SNU475 cells after 72 hrs by SRB assay; format: functional, cell-based; details: Homo sapiens, SNU-475, 72 h; read-out: IC50; method in brief: as §1
Huh-7 [1] = test: Cytotoxicity against human HuH7 cells after 72 hrs by RTCA analysis; format: functional, cell-based; details: Huh-7, 72 h
Method in brief: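 xCELLigence impedance real-time growth assay. Huh7 (2000) or Mahlavu (1000) cells plated, treated after 24 h at log phase with a 2-fold dilution series (4 steps) from a top concentration of 1. Cell index recorded every 10 min for 24 h, then every 30 min. Growth inhibition normalized to DMSO; IC50 taken at 24, 48, 72 h.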

Huh-7 [2] = test: Induction of apoptosis in human HuH7 cells assessed as increase in cleaved PARP levels at 1 uM after 72 hrs by Western blot analysis; format: functional, cell-based
Mahlavu [3] = test: Induction of apoptosis in human Mahlavu cells assessed as chromatin condensation at 1 uM by Hoechst staining-based assay; format: functional, cell-based
Mahlavu [4] = test: Induction of apoptosis in human Mahlavu cells assessed as apoptotic body formation at 1 uM by Hoechst staining-based assay; format: functional, cell-based
Huh-7 [5] = test: Induction of apoptosis in human HuH7 cells assessed as viable cells at 1 uM after 24 hrs by Annexin V-FITC/propidium iodide staining-based flow cytometric analysis (reference value: 97.30%); format: functional; details: Huh-7, 24 h, read-out: Activity
Huh-7 [6] = test: Induction of apoptosis in human HuH7 cells assessed as late apoptotic cells at 1 uM after 24 hrs by Annexin V-FITC/propidium iodide staining-based flow cytometric analysis (reference value: 2.51%); format: functional
Huh-7 [7] = test: Induction of apoptosis in human HuH7 cells assessed as necrotic cells at 1 uM after 24 hrs by Annexin V-FITC/propidium iodide staining-based flow cytometric analysis (reference value: 0.03%); format: functional
Huh-7 [8] = test: Induction of apoptosis in human HuH7 cells assessed as viable cells at 1 uM after 48 hrs by Annexin V-FITC/propidium iodide staining-based flow cytometric analysis (reference value: 97.42%); format: functional; details: Huh-7, 48 h, read-out: Activity
Huh-7 [9] = test: Induction of apoptosis in human HuH7 cells assessed as necrotic cells at 1 uM after 48 hrs by Annexin V-FITC/propidium iodide staining-based flow cytometric analysis (reference value: 0.02%); format: functional
Mahlavu [10] = test: Induction of apoptosis in human Mahlavu cells assessed as viable cells at 1 uM after 24 hrs by Annexin V-FITC/propidium iodide staining-based flow cytometric analysis (reference value: 98.51%); format: functional; details: read-out: Activity
Mahlavu [11] = test: Induction of apoptosis in human Mahlavu cells assessed as late apoptotic cells at 1 uM after 72 hrs by Annexin V-FITC/propidium iodide staining-based flow cytometric analysis (reference value: 3.48%); format: functional
Huh-7 [12] = test: Cell cycle arrest in human HuH7 cells assessed as accumulation of cells at subG1 phase at 1 uM after 24 hrs by propidium iodide staining-based flow cytometric analysis (reference value: 6.8%); format: functional
Huh-7 [13] = test: Cell cycle arrest in human HuH7 cells assessed as accumulation of cells at S phase at 1 uM after 48 hrs by propidium iodide staining-based flow cytometric analysis (reference value: 19.1%); format: functional
Huh-7 [14] = test: Cell cycle arrest in human HuH7 cells assessed as accumulation of cells at G1 phase at 1 uM after 72 hrs by propidium iodide staining-based flow cytometric analysis (reference value: 51.6%); format: functional
Mahlavu [15] = test: Cell cycle arrest in human Mahlavu cells assessed as accumulation of cells at G2/M phase at 1 uM after 24 hrs by propidium iodide staining-based flow cytometric analysis (reference value: 24.7%); format: functional
Mahlavu [16] = test: Cell cycle arrest in human Mahlavu cells assessed as accumulation of cells at G1 phase at 1 uM after 48 hrs by propidium iodide staining-based flow cytometric analysis (reference value: 43.5%); format: functional
Mahlavu [17] = test: Cell cycle arrest in human Mahlavu cells assessed as accumulation of cells at S phase at 1 uM after 48 hrs by propidium iodide staining-based flow cytometric analysis (reference value: 11.6%); format: functional
Mahlavu [18] = test: Cell cycle arrest in human Mahlavu cells assessed as accumulation of cells at S phase at 1 uM after 72 hrs by propidium iodide staining-based flow cytometric analysis (reference value: 13%); format: functional
Mahlavu [19] = test: Down-regulation of cyclin E protein expression in human Mahlavu cells at 1 uM after 24 to 72 hrs by Western blot analysis; format: functional, cell-based

| SMILES | IC50 (HCT-116) | IC50 (Hep 3B2) | IC50 (SNU-475) | IC50 (Huh-7 [1]) | Activity (Huh-7 [2]) | Activity (Mahlavu [3]) | Activity (Mahlavu [4]) | viability at 1 µM (Huh-7 [5]) | Activity (Huh-7 [6]) | Activity (Huh-7 [7]) | viability at 1 µM (Huh-7 [8]) | Activity (Huh-7 [9]) | viability at 1 µM (Mahlavu [10]) | Activity (Mahlavu [11]) | Activity (Huh-7 [12]) | Activity (Huh-7 [13]) | Activity (Huh-7 [14]) | Activity (Mahlavu [15]) | Activity (Mahlavu [16]) | Activity (Mahlavu [17]) | also measured |
| --- | --- | --- | --- | --- | --- | --- | --- | --- | --- | --- | --- | --- | --- | --- | --- | --- | --- | --- | --- | --- | --- |
| COc1ccc2c3c(c4cc(OC)c(OC)cc4c2c1)CN1CCCC[C@@H]1C3 | 0.7 µM | 0.016 µM | 0.014 µM | 0.7 µM | Active | Active | Active | 98.9% | 1.03% | 0% | 93.8% | 0.07% | 94.2% | 12.74% | 13.6% | 13.5% | 24.3% | 23.7% | 44.6% | 10.5% | Activity (Mahlavu [18]): 9.1%; Activity (Mahlavu [19]): Active |
| COc1ccc2c3c(c4cc(OC)c(OC)cc4c2c1)CN1CCCCC1C3O (racemic) | < 0.001 µM | 0.017 µM | 0.015 µM | 0.4 µM | Active | Active | Active | 99.1% | 0.93% | 0% | 94.2% | 0.16% | 98.3% | 35.08% | 23.1% | 21% | 17.9% | 32.4% | 37.2% | 9.5% | Activity (Mahlavu [18]): 10.2%; Activity (Mahlavu [19]): Active |
